Most compounds without a hit are left out; they make up all but 2.3% or so of the library.
TRPC4 act: TRPC4 (mouse) channel activation. HEK293 TRPC4beta/mu-opioid, Fluo4 calcium fluorescence; active compounds read high. B-score at 10 µM. 0.49% of 310,000 active;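 active = B-score above 5 SD of library B-scores, and initial fluorescence ratio not above library mean plus 5 SD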;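 also: positive B-score marks a calcium rise read as TRPC4 activation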
Target sequence (Q9QUQ5 whole entry, looked up): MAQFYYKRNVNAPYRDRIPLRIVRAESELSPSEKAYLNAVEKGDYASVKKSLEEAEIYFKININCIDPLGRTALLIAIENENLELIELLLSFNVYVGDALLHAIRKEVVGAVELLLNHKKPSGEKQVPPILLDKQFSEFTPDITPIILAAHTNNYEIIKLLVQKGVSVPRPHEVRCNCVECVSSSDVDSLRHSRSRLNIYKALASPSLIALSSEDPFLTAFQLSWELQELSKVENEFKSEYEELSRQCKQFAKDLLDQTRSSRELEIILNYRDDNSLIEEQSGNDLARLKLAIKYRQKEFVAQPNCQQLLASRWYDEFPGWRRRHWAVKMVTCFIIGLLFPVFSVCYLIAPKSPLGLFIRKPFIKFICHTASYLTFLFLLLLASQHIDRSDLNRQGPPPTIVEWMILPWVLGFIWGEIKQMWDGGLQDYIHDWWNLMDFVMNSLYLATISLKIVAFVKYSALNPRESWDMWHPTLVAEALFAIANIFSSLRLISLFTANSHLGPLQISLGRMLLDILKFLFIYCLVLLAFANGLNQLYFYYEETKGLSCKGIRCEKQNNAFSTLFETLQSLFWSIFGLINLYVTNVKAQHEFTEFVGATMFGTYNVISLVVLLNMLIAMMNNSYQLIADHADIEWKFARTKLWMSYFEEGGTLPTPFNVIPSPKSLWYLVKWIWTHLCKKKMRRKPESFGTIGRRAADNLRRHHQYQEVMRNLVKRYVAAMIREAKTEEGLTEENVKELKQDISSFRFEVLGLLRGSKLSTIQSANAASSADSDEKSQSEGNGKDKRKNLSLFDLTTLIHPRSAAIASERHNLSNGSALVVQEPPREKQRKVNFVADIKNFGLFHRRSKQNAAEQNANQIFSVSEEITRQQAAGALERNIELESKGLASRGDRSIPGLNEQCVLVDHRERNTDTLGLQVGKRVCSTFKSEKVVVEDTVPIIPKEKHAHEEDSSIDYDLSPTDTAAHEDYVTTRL
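Assay system: HEK293 stable line with TRPC4beta plus mu-opioid receptor; schedule: 45 min room-temperature Fluo4 loading, 110 s read; technique: kinetic Fluo4 calcium fluorescence; evaluation: integrated baseline-normalised fluorescence ratio, converted to per-well B score; controls: buffer (low) and maximal DAMGO (high)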
TRPC4 inh: inhibitors of mouse TRPC4 channel; Q9QUQ5; HEK293 TRPC4beta/mu-opioid, DAMGO-evoked Fluo4 calcium flux; active compounds read low; B-score at 10 µM; 0.39% of 300,000 active; AID 2247;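 active = B-score over 3 SD under the library average, no early fluorescence shift, positive overall ratio signal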
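System: stable TRPC4beta/mu-opioid receptor HEK293 cells; Dosing: single-point compound dosing; Measured by: Fluo4 Ca2+ flux fluorescence; Read-out basis: per-well B score of integrated baseline-normalized Fluo4 ratio.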
TRPC6 activator: mouse TRPC6 channel activation; Q61143; HEK293-TRPC6 membrane potential dye fluorescence; active compounds read high; B-score at 10 µM; 0.13% of 310,000 active;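 active = B-score of the integrated fluorescence ratio above library mean plus 3 SD, and starting fluorescence ratio within library mean plus 5 SD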;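 also: higher score means more depolarization so channel activation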
TRPC4 PAM: allosterically enhances the mouse TRPC4 cation channel | Q9QUQ5 | HEK293 TRPC4beta/mu-opioid, DAMGO EC20, Fluo-4 Ca2+ flux; active compounds read high | B-score at 10 µM | 0.42% of 310,000 active;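 active = B-score of calcium response area above 5 SD of library B-scores, with initial fluorescence ratio within 5 SD of library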;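 also: B-score of integrated fluorescence ratio over time as area under calcium response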
TRPC6 inhibitor: mouse TRPC6 channel inhibition. AID 2553. 1.1% of 310,000 active. Q61143. B-score at 10 µM. HEK293-TRPC6, membrane potential dye, ACh-evoked depolarization; active compounds read low;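 active = B-score under library mean minus 3 SD, initial fluorescence not abnormally high, positive integrated signal ratio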;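 also: B-score derived from integrated fluorescence ratio over the kinetic read; more negative B-score means stronger inhibition of depolarization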
TRPC4 sel inh 2: second check of whether TRPC6 inhibitors also affect mouse TRPC4. 42% of 920 active. shares compounds with TRPC6 inhibitor. inhibition, % at 10 µM. HEK293 TRPC4/MOR, membrane potential dye fluorescence; channel activated by saturating DAMGO dose;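 active = compounds whose fluorescence signal differed from control wells by over 3 SD, either direction, in both duplicate plates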
TRPC4 spec: mouse TRPC4 off-target activity of TRPC6 inhibitors | shares compounds with TRPC6 inhibitor | HEK293 TRPC4/mu-opioid, membrane potential fluorescence | activity change, negative = inhibition, % at 10 µM | 61% of 920 active | AID 2777;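 active = rise or fall in signal beyond 3 SD of buffer-only wells in both replicate plates, either sign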;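 also: integrated kinetic ratio of fluorescence range over baseline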
HEK293 MPD ctr 2-1: second check of TRPC6 inhibitor effects in parental HEK293 cells | shares compounds with TRPC6 inhibitor | parental HEK293 membrane potential dye fluorescence; maximal acetylcholine challenge after compound addition | signal change vs control, % at 10 µM | 31% of 920 active;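 active = membrane potential signal moving either way by over 3 SD of the maximum-effect control, in both duplicate plates, meaning non-specific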
HEK293 MPD ctr-1: counter-screen for TRPC6 inhibitors: effect in parental HEK293 cells; shares compounds with TRPC6 inhibitor; parental HEK293 membrane potential dye fluorescence; membrane potential signal change, % at 10 µM; AID 2780; 60% of 920 active;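 active = membrane potential signal shifting up or down by more than 3 SD of buffer-only wells, on both duplicate plates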
HEK293 MPD ctr-2: counter-screen for TRPC6 modulators: effect in parental HEK293 cells; membrane potential signal change, % at 10 µM; membrane potential dye fluorescence; 51% of 2,400 active; AID 488924; shares compounds with TRPC6 inhibitor;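 active = membrane potential signal moves up or down beyond 5 SD from buffer-only wells, on both duplicate plates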
HEK293 MPD ctr 2-2: parental HEK293 nonspecific activity of TRPC6 modulators, second screen | 14% of 2,400 active | shares compounds with TRPC6 inhibitor | membrane potential dye fluorescence; after compound, maximal acetylcholine stimulation | AID 488926 | inhibition, % at 10 µM;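 active = membrane potential signal drops by more than 5 SD from the mean control signal, in both duplicate plates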;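 also: plate controls were acetylcholine ECmax control wells for no effect and buffer only wells for full effect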
TRPC4/MOR mod: selectivity of TRPC6 modulators against mouse TRPC4; shares compounds with TRPC6 inhibitor; HEK293 TRPC4/mu-opioid, membrane potential fluorescence; percent change from control (negative = decrease, positive = increase), % at 10 µM; 69% of 2,400 active;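 active = membrane potential signal moved up or down beyond 5 SD of buffer control wells, in both duplicate plates, actives on both sides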;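 also: plate controls were assay buffer wells for no effect and DAMGO maximal-effect wells for full effect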
TRPC4 ctr inh 2: mouse TRPC4 off-target activity of TRPC6 modulators, second screen. inhibition, % at 10 µM. 55% of 2,400 active. HEK293 TRPC4/mu-opioid, membrane potential dye fluorescence; stimulated with maximal-effect DAMGO. shares compounds with TRPC6 inhibitor;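 active = drop in membrane potential signal beyond 5 SD of the control wells in both duplicate plates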;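 also: TRPC4 counter screen for TRPC6 hits run under conditions tuned for TRPC6 not TRPC4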
TRPC6 inh conf: confirmation of mouse TRPC6 inhibitors; shares compounds with TRPC6 inhibitor; HEK293-TRPC6, membrane potential dye, ACh-evoked depolarization; inhibition, % at 10 µM; 43% of 3,300 active; AID 488960;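 active = fluorescence ratio falls more than 5 SD below the full-stimulation control mean, in both duplicate runs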;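 also: integrated fluorescence ratio of peak minus minimum over baseline after agonist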
TRPC6 act confirm: confirmation of mouse TRPC6 activators; HEK293-TRPC6 membrane potential dye fluorescence, FDSS; AID 488961; shares compounds with TRPC6 inhibitor; 11% of 2,800 active; activation, % at 10 µM;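 active = ratio signal rise beyond 5 SD above unstimulated control wells' mean, seen in both duplicate runs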;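 also: plate controls were buffer EC0 wells for no effect and acetylcholine ECmax response for full effect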
* marks the source's active call; other numbers are inactive results; i = inactive; . = not tested or not shown.

SMILES	TRPC4 act	TRPC4 inh	TRPC6 activator	TRPC4 PAM	TRPC6 inhibitor	HEK293 MPD ctr-2	HEK293 MPD ctr 2-2	TRPC4/MOR mod	TRPC4 ctr inh 2	TRPC6 inh conf	TRPC6 act confirm	others
O=C(Nc1scc(-c2ccc(Br)cc2)c1C(=O)O)c1ccccc1F	i	i	i	i	-5.3*	i	i	i	40%*	54%*	i
O=C(Nc1ccc(Cl)cc1Cl)c1ccc2c(=O)n3c(nc2c1)CCC3	59*	i	i	i	-5.1*	276%*	114%*	34%*	i	i	.
COc1ccc(C(=O)NC=C2C(=O)OC(C)(C)OC2=O)cc1	i	i	i	i	i	.	.	.	.	.	.
CCCOC(=O)c1cc(NC(=O)/C=C/c2ccccc2)ccc1O	i	i	i	i	i	.	.	.	.	.	.
O=C(COc1ccc(Cl)cc1)Nc1ccccc1N1CCOCC1	i	i	i	i	i	.	.	.	.	.	.
N/C(=N\OC(=O)C1CCCCC1)c1cccnc1	i	i	i	i	i	.	.	.	.	.	.
C=CCNCc1ccc(C(=O)NCCCCCCC)cc1[N+](=O)[O-]	i	.	i	i	-7*	.	.	.	.	i	i	TRPC4 sel inh 2=75%*;TRPC4 spec=-11%*;HEK293 MPD ctr 2-1=i;HEK293 MPD ctr-1=-160%*
Nc1ccc2oc3ccccc3c2c1	i	i	i	i	i	.	.	.	.	.	.
COc1cccc(N2CCN(C(=O)CCNS(=O)(=O)c3ccc4c(c3)c(=O)n(C)c(=O)n4C)CC2)c1	i	i	i	i	i	.	.	.	.	.	.
O=[N+]([O-])c1ccc(C[n+]2cccc3ccccc32)cc1	i	i	i	i	i	.	.	.	.	.	.
CCOC(=O)c1[nH]c2ccccc2c1CCCN1C(=O)c2ccccc2C1=O	i	i	i	i	-6.9*	.	.	.	.	i	i	TRPC4 sel inh 2=i;TRPC4 spec=i;HEK293 MPD ctr 2-1=i;HEK293 MPD ctr-1=i
CCCCNC(=O)c1cc2c(=O)n3cccc(C)c3nc2n(Cc2ccncc2)c1=N	i	i	i	i	-6.7*	.	.	.	.	i	i	TRPC4 sel inh 2=i;TRPC4 spec=-20%*;HEK293 MPD ctr 2-1=i;HEK293 MPD ctr-1=-341%*
CCN1CCN(C(CNC(=O)c2ccc3c(c2)OCO3)c2cccnc2)CC1 (configuration not stated)	i	i	i	i	i	.	.	.	.	.	.
CCOC(=O)c1c(CSc2ccccc2)n(C)c2cc(Br)c(O)c(CN(C)C)c12	i	i	i	i	-5.9*	i	i	i	56%*	44%*	i
COc1ccc(CCN=C(N)NS(=O)(=O)c2ccc(OC)cc2)cc1	i	i	i	i	i	.	.	.	.	.	.
Cc1ccc(-c2[nH]c3ccccc3c2SCCN)cc1	i	-7*	i	i	-6.7*	.	.	.	.	i	i	TRPC4 sel inh 2=36%*;TRPC4 spec=-12%*;HEK293 MPD ctr 2-1=i;HEK293 MPD ctr-1=-296%*
CCOC(=O)C1=C(CS(=O)(=O)c2ccc(F)c(C)c2)NC(=O)NC1c1ccc(O)c(O)c1 (configuration not stated)	i	i	i	i	i	.	.	.	.	.	.
CCOC(=O)c1cnc2c(C(=O)OC)cccc2c1NCCN1CCOCC1	i	i	i	i	-5*	137%*	i	20%*	47%*	48%*	.
Cc1ccc2c(c1)c(-c1ccccc1)nc1nncn12	i	i	i	i	i	.	.	.	.	.	.
O=C(COc1ccc2cc(Br)ccc2c1Br)N1CCOCC1	i	i	i	i	i	.	.	.	.	.	.
Cc1ccc(-n2c(-c3ccccc3)c[n+]3c2CCC3)cc1	i	i	i	i	i	.	.	.	.	.	.
COc1cc(CNCCc2ccc(S(N)(=O)=O)cc2)ccc1OCC(=O)NC1CCCCC1	47*	i	12*	i	-12*	i	i	i	i	i	i
CCOC(=O)c1cc(C)n(-c2c(C)n(C)n(-c3ccccc3)c2=O)c1C	i	i	i	i	-6*	i	i	i	i	i	i
CSc1ccc(S(=O)(=O)N2CCN(Cc3ccc4c(c3)OCO4)CC2)cc1	i	i	i	i	-5*	i	i	i	i	40%*	i
CCCCN1CCc2c1nc1ccc(Br)cc1c2N	i	i	i	i	-6.3*	-132%*	98%*	-37%*	93%*	88%*	i
COc1ccc(OC)c(C(c2nnnn2Cc2ccccc2)N2CCN(C3CCCCC3)CC2)c1 (configuration not stated)	i	i	i	i	-5.7*	132%*	i	i	65%*	40%*	.
CCCCN1CCc2c([nH]c3ccccc23)C1=O	i	i	i	i	i	.	.	.	.	.	.
CCN1CCN(c2nc3c(c(=O)[nH]c(=O)n3C)n2CCCSc2ncccn2)CC1	i	i	i	i	-5.4*	-188%*	i	-22%*	46%*	i	i
N=c1c2c(-c3ccccc3)c(-c3ccccc3)n(Cc3ccco3)c2ncn1CCCO	i	i	i	i	-5.1*	150%*	i	20%*	76%*	i	.
